# Experimental data from different studies.
# Compare with care: the assays were run in different laboratories.
# Target: Myosin light chain kinase 2, skeletal/cardiac muscle (MYLK2, Homo sapiens, UniProt Q9H1R3)
Compound,effect on,method,tested at,remaining binding [%]
CC(=O)C1=C(C)N(c2cccc(C(F)(F)F)c2)C(=O)N[C@@H]1c1ccc(C#N)nc1,cell-free assay,competition with immobilised ligand,1 µM,100
CN(CCCC(F)(F)F)c1nccc(-c2cnn3ncccc23)n1,binding,,1 µM,98
COc1cc(-c2cn(C3CCc4c(F)cccc4N(CC(F)(F)F)C3=O)nn2)ccc1-n1cnc(C)c1 (centres unmarked),cell-free assay,competition with immobilised ligand,1 µM,100
Cc1cnc(Nc2ccc(C(=O)N3CCC(N4CCCC4)CC3)cc2)nc1-c1cc2ccccc2s1,binding,competition with immobilised ligand,1 µM,1.8
COc1ncc2cc3ccccc3nc2c1C#N,binding,competition with immobilised ligand,5 µM,84
O=C(c1ccc(Nc2ncc(Cl)c(-c3cc4ccccc4s3)n2)cc1)N1CCC(N2CCCC2)CC1,binding,competition with immobilised ligand,1 µM,1.2
C[C@@H]1CCN(c2nccc(-c3cnn4ncccc34)n2)C1,binding,,1 µM,86
CCC(=O)N[C@@H]1CC[C@H](C(=O)N(C)c2ccc(-c3nc4ccccc4o3)cc2)C1,cell-free assay,competition with immobilised ligand,1 µM,79
COc1ccnn2ncc(-c3ccnc(N(C)C)n3)c12,binding,,1 µM,96
O=C(c1ccc(Nc2nccc(-c3cc4ccccc4s3)n2)cc1)N1CCC(N2CCCC2)CC1,binding,competition with immobilised ligand,1 µM,0.8
COc1cnc(Nc2cccc(S(N)(=O)=O)c2)nc1N1CCN(c2ccccc2)C(=O)C1,binding,competition with immobilised ligand,1 µM,100
CC1CCCN1c1nccc(-c2cnn3ncccc23)n1 (centres unmarked),binding,,1 µM,100
Cc1c(C(=O)O)cc(-c2ccc(C3CCNCC3)cc2)c2ccc(-c3ccc(C(F)(F)F)cc3)cc12,binding,competition with immobilised ligand,1 µM,100
c1cnn2ncc(-c3ccnc(N4CCC45COC5)n3)c2c1,binding,,1 µM,77
Cc1cc(NC(=O)c2cccc(S(F)(F)(F)(F)F)c2)cc(-n2ccn3nc(-c4cccnc4)cc23)c1,cell-free assay,competition with immobilised ligand,1 µM,100
CNC(=O)[C@@H]1CC[C@@H](n2c(-c3ccc4cnccc4c3)nc3ccc(C(=O)NCc4cccc(C(N)=O)c4)cc32)C1,binding,competition with immobilised ligand,1 µM,100
COc1ccc2cc(OCC3(C(=O)O)CN(C(=O)c4ccc(F)cc4)C3)ccc2c1,cell-free assay,competition with immobilised ligand,1 µM,100
C[C@@H](c1ccc(-n2cnc3c(N)ncnc32)cc1)N1CCc2nn(C)c(Cc3ccccc3)c2C1=O,binding,competition with immobilised ligand,0.1 µM,85
N[C@@H]1CCN(c2nccc(-c3cnn4ncccc34)n2)C1,binding,,1 µM,98
O=C(Nc1c[nH]nc1C(=O)NC1CCNCC1)c1cc(F)cc(F)c1,binding,competition with immobilised ligand,1 µM,88
